Laboratory results taken from ChEMBL document CHEMBL1156226, “Synthesis and structure-activity relationship studies of peptidomimetic PKB/Akt inhibitors: the significance of backbone interactions” (Bioorg Med Chem, 2010).
Square brackets hold non-standard residues; d marks the D form. Peptide text beside a SMILES is read from it. Gly(N-4-hydroxybenzyl) = O=C(O)CNCc1ccc(O)cc1; Gly(N-(CH2)3-guanidino) = N=C(N)NCCCNCC(=O)O; hLeu = CC(C)CC[C@H](N)C(=O)O; NMeNva = CCC[C@H](NC)C(=O)O; Nva = CCC[C@H](N)C(=O)O; Dap = NC[C@H](N)C(=O)O; NPrGly = CCCNCC(=O)O

How the values were obtained:
[1] = target: T1, RAC-alpha serine/threonine-protein kinase (Homo sapiens, UniProt P31749); test: Inhibition of PKB at 100 uM by radioactive kinase assay relative to control
T1 sequence (P31749 whole entry): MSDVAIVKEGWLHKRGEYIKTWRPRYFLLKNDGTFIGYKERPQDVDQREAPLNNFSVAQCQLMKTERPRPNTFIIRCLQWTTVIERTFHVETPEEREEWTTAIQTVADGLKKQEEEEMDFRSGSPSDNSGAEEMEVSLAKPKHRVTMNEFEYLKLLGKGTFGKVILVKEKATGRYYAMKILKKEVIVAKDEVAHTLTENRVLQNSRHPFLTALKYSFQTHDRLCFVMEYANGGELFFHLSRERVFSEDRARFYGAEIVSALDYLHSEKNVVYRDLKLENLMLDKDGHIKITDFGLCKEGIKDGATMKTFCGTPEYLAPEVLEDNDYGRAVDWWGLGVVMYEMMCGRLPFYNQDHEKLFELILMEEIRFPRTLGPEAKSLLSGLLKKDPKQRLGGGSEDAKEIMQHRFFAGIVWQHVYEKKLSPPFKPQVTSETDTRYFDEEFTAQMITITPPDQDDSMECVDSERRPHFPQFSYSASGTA
In short: (§1)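 PKB/Akt enzyme HisAPHPKBEEEFlag, partly purified in one step on Ni-NTA agarose. The radioactive kinase reaction contains 50 mM Hepes pH 7.4, 0.1 mM EGTA, 0.1% 2-mercaptoethanol, 10 mM magnesium acetate, 3 uM RPRTSSF peptide substrate, 10 uM [γ32P]ATP and 0.005 units enzyme. Inhibition is given as percent reduction of activity against a no-inhibitor control. IC50 values, with 95% confidence ranges, come from curve fitting.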

[2] = target: T1, RAC-alpha serine/threonine-protein kinase; test: Inhibition of PKB at 5 uM by radioactive kinase assay relative to control; in short: as §1

CCC[C@H](NC(=O)[C@H](CCCNC(=N)N)NC(=O)[C@@H]1CCCN1C(=O)[C@@H](N)CCCNC(=N)N)C(=O)N[C@@H](Cc1ccc(O)cc1)C(=O)N[C@@H](CN)C(=O)N[C@@H](CCC(C)C)C(=O)O (HELM PEPTIDE1{R.P.R.[Nva].Y.[NC[C@H](N[*:1])C(=O)[*:2]].[CC(C)CC[C@H](N[*:1])C(=O)O]}$$$$V2.0)
inhibition [1]: 95% | inhibition [2]: 51%

CCC[C@H](NC(=O)[C@H](CCCNC(=N)N)NC(=O)[C@@H]1CCCN1C(=O)[C@@H](N)CCCNC(=N)N)C(=O)N[C@@H](Cc1ccc(O)cc1)C(=O)N[C@@H](CN)C(=O)N(C)[C@@H](CCC(C)C)C(N)=O (HELM PEPTIDE1{R.P.R.[Nva].Y.[NC[C@H](N[*:1])C(=O)[*:2]].[CC(C)CC[C@@H](C(=O)[*:2])N(C)[*:1]].[am]}$$$$V2.0)
inhibition [1]: 86% | inhibition [2]: 5%

CCC[C@H](NC(=O)[C@H](CCCNC(=N)N)NC(=O)[C@@H]1CCCN1C(=O)[C@H](CCCNC(=N)N)NC(C)=O)C(=O)N[C@@H](Cc1ccc(O)cc1)C(=O)N[C@@H](CN)C(=O)N[C@@H](CCC(C)C)C(N)=O (HELM PEPTIDE1{[ac].R.P.R.[Nva].Y.[NC[C@H](N[*:1])C(=O)[*:2]].[CC(C)CC[C@H](N[*:1])C(=O)[*:2]].[am]}$$$$V2.0)
inhibition [1]: 92% | inhibition [2]: 45%

CCC[C@H](NC(=O)[C@H](CCCNC(=N)N)NC(=O)[C@@H]1CCCN1C(=O)[C@@H](N)CCCNC(=N)N)C(=O)N[C@@H](Cc1ccc(O)cc1)C(=O)N(C)[C@@H](CN)C(=O)N[C@@H](CCC(C)C)C(N)=O (HELM PEPTIDE1{R.P.R.[Nva].Y.[CN([C@@H](CN)C(=O)[*:2])[*:1]].[CC(C)CC[C@H](N[*:1])C(=O)[*:2]].[am]}$$$$V2.0)
inhibition [1]: 75%

CCC[C@H](NC(=O)[C@H](CCCNC(=N)N)NC(=O)[C@@H]1CCCN1C(=O)[C@@H](N)CCCNC(=N)N)C(=O)N(C)[C@@H](Cc1ccc(O)cc1)C(=O)N[C@@H](CN)C(=O)N[C@@H](CCC(C)C)C(N)=O (HELM PEPTIDE1{R.P.R.[Nva].[meY].[NC[C@H](N[*:1])C(=O)[*:2]].[CC(C)CC[C@H](N[*:1])C(=O)[*:2]].[am]}$$$$V2.0)
inhibition [1]: 88% | inhibition [2]: 13%

CCC[C@H](NC(=O)[C@H](CCCNC(=N)N)NC(=O)[C@@H]1CCCN1C(=O)[C@H](CCCNC(=N)N)NC(C)=O)C(=O)N[C@@H](Cc1ccc(O)cc1)C(=O)N[C@@H](CN)C(=O)N(C)[C@@H](CCC(C)C)C(N)=O (HELM PEPTIDE1{[ac].R.P.R.[Nva].Y.[NC[C@H](N[*:1])C(=O)[*:2]].[CC(C)CC[C@@H](C(=O)[*:2])N(C)[*:1]].[am]}$$$$V2.0)
inhibition [1]: 29%

CCC[C@H](NC(=O)[C@H](CCCNC(=N)N)NC(=O)[C@@H]1CCCN1C(=O)CNCCCNC(=N)N)C(=O)N[C@@H](Cc1ccc(O)cc1)C(=O)N[C@@H](CN)C(=O)N[C@@H](CCC(C)C)C(N)=O (H-[Gly(N-(CH2)3-guanidino)]PR[Nva]Y[Dap][hLeu]-NH2)
inhibition [1]: 95% | inhibition [2]: 32%

CCCN(CC(=O)N[C@@H](Cc1ccc(O)cc1)C(=O)N[C@@H](CN)C(=O)N[C@@H](CCC(C)C)C(N)=O)C(=O)[C@H](CCCNC(=N)N)NC(=O)[C@@H]1CCCN1C(=O)[C@H](CCCNC(=N)N)NC(C)=O (Ac-RPR[NPrGly]Y[Dap][hLeu]-NH2)
inhibition [1]: 0%

CCC[C@H](NC(=O)[C@H](CCCNC(=N)N)NC(=O)[C@@H]1CCCN1C(=O)[C@H](CCCNC(=N)N)NC(C)=O)C(=O)N[C@@H](Cc1ccc(O)cc1)C(=O)N(C)[C@@H](CN)C(=O)N[C@@H](CCC(C)C)C(N)=O (HELM PEPTIDE1{[ac].R.P.R.[Nva].Y.[CN([C@@H](CN)C(=O)[*:2])[*:1]].[CC(C)CC[C@H](N[*:1])C(=O)[*:2]].[am]}$$$$V2.0)
inhibition [1]: 33%

CCC[C@H](NC(=O)[C@H](CCCNC(=N)N)NC(=O)[C@@H]1CCCN1C(=O)[C@H](CCCNC(=N)N)NC(C)=O)C(=O)N[C@@H](Cc1ccc(O)cc1)C(=O)N(C)[C@@H](CN)C(=O)N[C@@H](CCC(C)C)C(=O)O (HELM PEPTIDE1{[ac].R.P.R.[Nva].Y.[CN([C@@H](CN)C(=O)[*:2])[*:1]].[CC(C)CC[C@H](N[*:1])C(=O)O]}$$$$V2.0)
inhibition [1]: 1%

CCC[C@H](NC(=O)[C@H](CCCNC(=N)N)NC(=O)[C@@H]1CCCN1C(=O)[C@@H](N)CCCNC(=N)N)C(=O)N[C@@H](Cc1ccc(O)cc1)C(=O)N[C@@H](CN)C(=O)N(CC(N)=O)CC(C)CC (some centres not stated) (HELM PEPTIDE1{R.P.R.[Nva].Y.[NC[C@H](N[*:1])C(=O)[*:2]].[CCC(C)CN(CC(=O)[*:2])[*:1]].[am]}$$$$V2.0)
inhibition [1]: 39%

CCC[C@H](NC(=O)CN(CCCNC(=N)N)C(=O)[C@@H]1CCCN1C(=O)[C@@H](N)CCCNC(=N)N)C(=O)N[C@@H](Cc1ccc(O)cc1)C(=O)N[C@@H](CN)C(=O)N[C@@H](CCC(C)C)C(N)=O (H-RP[Gly(N-(CH2)3-guanidino)][Nva]Y[Dap][hLeu]-NH2)
inhibition [1]: 30%

CCC[C@H](NC(=O)[C@H](CCCNC(=N)N)N(C)C(=O)[C@@H]1CCCN1C(=O)[C@@H](N)CCCNC(=N)N)C(=O)N[C@@H](Cc1ccc(O)cc1)C(=O)N[C@@H](CN)C(=O)N[C@@H](CCC(C)C)C(=O)O (HELM PEPTIDE1{R.P.[meR].[Nva].Y.[NC[C@H](N[*:1])C(=O)[*:2]].[CC(C)CC[C@H](N[*:1])C(=O)O]}$$$$V2.0)
inhibition [1]: 42%

CCC[C@H](NC(=O)[C@H](CCCNC(=N)N)NC(=O)[C@@H]1CCCN1C(=O)[C@H](CCCNC(=N)N)NC(C)=O)C(=O)N[C@@H](Cc1ccc(O)cc1)C(=O)N[C@@H](CN)C(=O)N(CC(N)=O)CC(C)CC (some centres not stated) (HELM PEPTIDE1{[ac].R.P.R.[Nva].Y.[NC[C@H](N[*:1])C(=O)[*:2]].[CCC(C)CN(CC(=O)[*:2])[*:1]].[am]}$$$$V2.0)
inhibition [1]: 1%

CCC[C@H](NC(=O)[C@H](CCCNC(=N)N)NC(=O)[C@@H]1CCCN1C(=O)[C@@H](N)CCCNC(=N)N)C(=O)N[C@@H](Cc1ccc(O)cc1)C(=O)N(C)[C@@H](CN)C(=O)N[C@@H](CCC(C)C)C(=O)O (HELM PEPTIDE1{R.P.R.[Nva].Y.[CN([C@@H](CN)C(=O)[*:2])[*:1]].[CC(C)CC[C@H](N[*:1])C(=O)O]}$$$$V2.0)
inhibition [1]: 0%

CCC[C@H](NC(=O)[C@H](CCCNC(=N)N)NC(=O)[C@@H]1CCCN1C(=O)[C@H](CCCNC(=N)N)NC(C)=O)C(=O)N[C@@H](Cc1ccc(O)cc1)C(=O)N[C@@H](CN)C(=O)N(CC(=O)O)CC(C)CC (some centres not stated) (HELM PEPTIDE1{[ac].R.P.R.[Nva].Y.[NC[C@H](N[*:1])C(=O)[*:2]].[CCC(C)CN(CC(=O)O)[*:1]]}$$$$V2.0)
inhibition [1]: 4%

CCC[C@H](NC(=O)[C@H](CCCNC(=N)N)NC(=O)[C@@H]1CCCN1C(=O)[C@H](CCCNC(=N)N)NC(C)=O)C(=O)N(CC(=O)N[C@@H](CN)C(=O)N[C@@H](CCC(C)C)C(N)=O)Cc1ccc(O)cc1 (Ac-RPR[Nva][Gly(N-4-hydroxybenzyl)][Dap][hLeu]-NH2)
inhibition [1]: 49%

CCC[C@H](NC(=O)[C@H](CCCNC(=N)N)N(C)C(=O)[C@@H]1CCCN1C(=O)[C@@H](N)CCCNC(=N)N)C(=O)N[C@@H](Cc1ccc(O)cc1)C(=O)N[C@@H](CN)C(=O)N[C@@H](CCC(C)C)C(N)=O (HELM PEPTIDE1{R.P.[meR].[Nva].Y.[NC[C@H](N[*:1])C(=O)[*:2]].[CC(C)CC[C@H](N[*:1])C(=O)[*:2]].[am]}$$$$V2.0)
inhibition [1]: 92% | inhibition [2]: 39%

CCC[C@H](NC(=O)[C@H](CCCNC(=N)N)NC(=O)[C@@H]1CCCN1C(=O)[C@H](CCCNC(=N)N)NC(C)=O)C(=O)N[C@@H](Cc1ccc(O)cc1)C(=O)N[C@@H](CN)C(=O)N(C)[C@@H](CCC(C)C)C(=O)O (HELM PEPTIDE1{[ac].R.P.R.[Nva].Y.[NC[C@H](N[*:1])C(=O)[*:2]].[CC(C)CC[C@@H](C(=O)O)N(C)[*:1]]}$$$$V2.0)
inhibition [1]: 1%

CCC[C@H](NC(=O)[C@H](CCCNC(=N)N)NC(=O)[C@@H]1CCCN1C(=O)[C@H](CCCNC(=N)N)NC(C)=O)C(=O)N(C)[C@@H](Cc1ccc(O)cc1)C(=O)N[C@@H](CN)C(=O)N[C@@H](CCC(C)C)C(N)=O (HELM PEPTIDE1{[ac].R.P.R.[Nva].[meY].[NC[C@H](N[*:1])C(=O)[*:2]].[CC(C)CC[C@H](N[*:1])C(=O)[*:2]].[am]}$$$$V2.0)
inhibition [1]: 40%

CCC[C@H](NC(=O)[C@H](CCCNC(=N)N)NC(=O)[C@@H]1CCCN1C(=O)[C@@H](N)CCCNC(=N)N)C(=O)N(CC(=O)N[C@@H](CN)C(=O)N[C@@H](CCC(C)C)C(N)=O)Cc1ccc(O)cc1 (H-RPR[Nva][Gly(N-4-hydroxybenzyl)][Dap][hLeu]-NH2)
inhibition [1]: 85% | inhibition [2]: 23%

CCC[C@H](NC(=O)[C@H](CCCNC(=N)N)NC(=O)[C@@H]1CCCN1C(=O)[C@H](CCCNC(=N)N)NC(C)=O)C(=O)N[C@@H](Cc1ccc(O)cc1)C(=O)N[C@@H](CN)C(=O)N[C@@H](CCC(C)C)C(=O)O (HELM PEPTIDE1{[ac].R.P.R.[Nva].Y.[NC[C@H](N[*:1])C(=O)[*:2]].[CC(C)CC[C@H](N[*:1])C(=O)O]}$$$$V2.0)
inhibition [1]: 66%

CCC[C@@H](C(=O)N[C@@H](Cc1ccc(O)cc1)C(=O)N[C@@H](CN)C(=O)N[C@@H](CCC(C)C)C(N)=O)N(C)C(=O)[C@H](CCCNC(=N)N)NC(=O)[C@@H]1CCCN1C(=O)[C@@H](N)CCCNC(=N)N (H-RPR[NMeNva]Y[Dap][hLeu]-NH2)
inhibition [1]: 62%

CCCN(CC(=O)N[C@@H](Cc1ccc(O)cc1)C(=O)N[C@@H](CN)C(=O)N[C@@H](CCC(C)C)C(N)=O)C(=O)[C@H](CCCNC(=N)N)NC(=O)[C@@H]1CCCN1C(=O)[C@@H](N)CCCNC(=N)N (H-RPR[NPrGly]Y[Dap][hLeu]-NH2)
inhibition [1]: 16%

CCC[C@H](NC(=O)[C@H](CCCNC(=N)N)NC(=O)[C@@H]1CCCN1C(=O)[C@H](CCCNC(=N)N)NC(C)=O)C(=O)N(CC(=O)N[C@@H](CN)C(=O)N[C@@H](CCC(C)C)C(=O)O)Cc1ccc(O)cc1 (Ac-RPR[Nva][Gly(N-4-hydroxybenzyl)][Dap][hLeu]-OH)
inhibition [1]: 28%
